# NR1D1 modulator: Rev-erb alpha (human) modulation | P20393 | Rev-erbα–FITC-DNA binding, fluorescence polarization, 90 min | activity, % at 10 µM | hit rate 0.79% among 370,000;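 active = activity above about 14%, limit read from the data; passing the limit was not always enough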;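 also: 0% = DMSO wells with 35 nM protein and 100% = DMSO wells with 750 nM protein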
# Target sequence (P20393 whole entry, looked up): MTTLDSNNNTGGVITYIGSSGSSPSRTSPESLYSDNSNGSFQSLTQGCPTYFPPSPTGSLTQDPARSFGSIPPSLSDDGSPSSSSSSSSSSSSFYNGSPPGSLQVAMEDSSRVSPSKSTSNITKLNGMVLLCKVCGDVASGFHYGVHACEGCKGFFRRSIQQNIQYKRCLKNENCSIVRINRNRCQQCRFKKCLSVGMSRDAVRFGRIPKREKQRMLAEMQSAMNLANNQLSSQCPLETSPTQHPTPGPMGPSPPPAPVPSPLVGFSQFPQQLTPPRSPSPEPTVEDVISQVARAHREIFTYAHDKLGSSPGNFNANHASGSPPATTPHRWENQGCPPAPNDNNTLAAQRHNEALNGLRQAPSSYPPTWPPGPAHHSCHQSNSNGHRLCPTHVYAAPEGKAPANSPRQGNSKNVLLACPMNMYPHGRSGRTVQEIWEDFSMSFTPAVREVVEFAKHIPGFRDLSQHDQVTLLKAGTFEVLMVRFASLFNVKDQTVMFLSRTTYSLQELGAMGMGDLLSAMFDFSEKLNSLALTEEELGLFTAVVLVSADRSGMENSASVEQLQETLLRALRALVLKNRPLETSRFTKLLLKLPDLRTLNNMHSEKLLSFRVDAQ
# PG9 Ab binder: PG9 antibody binding by small molecule; TR-FRET gp120-PG9 antibody binding; inhibition, % at 6.7 µM; hit rate 0.43% among 360,000; in the data active = inhibition above about 8.5%
# hiPSC survival: enhancers of human iPSC single-cell survival. hiPSC single-cell survival, ATPlite luminescence; 100% = ROCK inhibitor wells, 0% = DMSO. survival enhancement, % at 20 µM. hit rate 0.044% among 360,000; in the data active = survival enhancement above about 18%;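 also: cells exposed to compounds for 16 hours before the ATP read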
# beta cell repl: inducers of beta-cell replication in MIN6 cells; MIN6 cells proliferation, ATPlite luminescence, 48 h; cells starved in 0.2% serum; 100% = growth in 10% serum; proliferation, % at 10 µM; hit rate 0.29% among 330,000; AID 2380;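 active = compounds whose signal lies at least 3.5 SD above the mean of all wells on their plate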;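 also: 0% = DMSO-treated cells in low-serum medium and 100% = 10% serum control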
# T cruzi repl: T. cruzi replication inhibition; inhibition, % (no concentration beside the values); AID 1885; T. cruzi beta-gal in NIH3T3, luminescence, 90 h; hit rate 1.4% among 300,000;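 active = mean inhibition across valid replicates above about 55%, limit read from the data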;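 also: signal also drops with host cell toxicity which is not excluded here; 0% = plate median of DMSO wells and 100% = zero luminescence signal; higher percent means less beta-gal luminescence so fewer parasites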
#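 Test system: β-gal T. cruzi (Tulahuen C4) inside NIH/3T3 cells / Quantity: 5,000 cells/well / Measured by: luminescence from GalScreen with 0.05% NP40, read after 60 min / Medium: DMEM plus 2% FBS / Measure: parasite load inhibition, % / Reagent: Tulahuen C4 trypomastigotes, 5000/well / Schedule: co-culture of at least 90 h after 3 h attachment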
# H9c2 TAG inh: triacylglycerol accumulation inhibition; H9c2 cells, Nile Red lipid (TAG) fluorescence; cells loaded with 200 µM oleic acid; inhibition, % at 12.5 µM; hit rate 0.66% among 230,000; AID 651582;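 active = pattern-corrected inhibition of lipid staining of at least 50% with the nuclear-stain viability signal not falling by more than 50%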;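 also: 0% = DMSO wells and 100% = triacsin C control wells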
# PG9 bind confirm: PG9 antibody binding, confirmed; AID 651571; shares compounds with PG9 Ab binder; TR-FRET PG9 antibody binding, biochemical; inhibition, % at 6.7 µM; hit rate 90% among 1,500; in the data active = inhibition above about 9%
# PGV04 counter: PGV04 control antibody binding, counter-screen. shares compounds with PG9 Ab binder. inhibition, % at 6.7 µM. hit rate 95% among 1,500. TR-FRET PGV04 antibody-gp120 binding, biochemical; in the data active = inhibition above about 9.5%
# PG9 binder DR: small molecules binding HIV-1 gp120 antibody PG9. shares compounds with PG9 Ab binder. TR-FRET PG9 antibody-gp120 binding inhibition. IC50, µM. 95 tested, under 10 active. AID 651848; in the data active = IC50 below about 10 µM
# PGV04 binding DR: binds control antibody PGV04 in PG9 counter-screen. IC50, µM. TR-FRET binding to control antibody PGV04. hit rate 20% among 95. AID 651937. shares compounds with PG9 Ab binder
# PG126 binding DR: PG126 binding, dose response counter-screen | shares compounds with PG9 Ab binder | TR-FRET binding to antibody PG126, counterscreen | IC50, µM | hit rate 20% among 95
# * = called active by the depositor; / = no result shown. Most compounds without a hit are left out; they make up all but 2.9% or so of the library. Rule as the data show it, unless noted: active = IC50 below about 9 µM; inactive = the rest.
SMILES,NR1D1 modulator,PG9 Ab binder,hiPSC survival,beta cell repl,T cruzi repl,H9c2 TAG inh,PG9 bind confirm,PGV04 counter,others
C/C(=N\Nc1ccc(Cl)c(C(=O)O)c1)c1ccccn1,1,-4,0,1,-14,8,/,/,
CNC(=O)c1c[nH]c2ccc(S(=O)(=O)Nc3ccccc3F)cc2c1=O,-2,12*,1,-1,-1,/,23*,25*,
CCOc1ccc(Nc2nc3c(C)cccc3cc2C#N)cc1,10,12*,-1,-1,6,-22,15*,26*,
COc1ccccc1CNC(=O)c1[nH]c(C)c(C(C)=O)c1C,-3,-1,0,-1,2,/,/,/,
CC1=CS/C(=C(/C#N)C(=O)NCc2ccco2)N1c1ccccc1,-8,3,4,1,-2,-9,/,/,
O=C(c1cc2cc(Cl)ccc2[nH]1)N1CCN(c2ccccc2F)CC1,1,2,0,2,0,/,/,/,
O=C1C(=O)N(CCCN2CCOCC2)C(c2ccc(Cl)cc2)/C1=C(\O)c1ccc2c(c1)OCCO2 (stereo unspecified),0,10*,0,-1,-9,/,23*,27*,
O=c1oc2cc(O)ccc2c2ccccc12,-5,22*,-1,2,2,14,29*,38*,
N#Cc1c(NC(=O)CSC2=NCCS2)sc2c1CCCC2,1,0,-2,-3,37,/,/,/,
COC(=O)c1c(NC(=O)Cc2cccs2)sc2c1CCC(C)C2 (stereo unspecified),0,1,1,-3,22,/,/,/,
CC(=O)c1ccc(N2CCN(c3ncccn3)CC2)c([N+](=O)[O-])c1,-1,-1,-1,1,-5,/,/,/,
COc1ccc(/C=N/NC(=O)c2ccc(=O)[nH]n2)cc1OC,3,-1,3,-1,4,-4,/,/,
CCN1C(=O)C2(C(C(=O)c3cc4ccccc4o3)=C(O)C(=O)N2CCCN2CCOCC2)c2ccccc21 (stereo unspecified),-4,36*,0,-2,-3,1,45*,55*,
CCc1c(C)nc2ccc(Br)cc2c1Cl,4,9.3*,-3,0,1,7,24*,26*,
COc1cc(NC(=O)c2cc3ccccc3o2)c(OC)cc1Cl,16,20*,3,-1,5,-4,18*,34*,
COc1ccc(OC)c(S(=O)(=O)Nc2ccc(C(C)=O)cc2)c1,-2,8.6*,-1,2,2,/,21*,19*,PG9 binder DR=>67;PGV04 binding DR=>67;PG126 binding DR=>67
CCOC(=O)Cn1c(=S)[nH]c2c(oc3ccc(Cl)cc32)c1=O,8,16*,1,-2,-3,-11,7,9.4*,
CN1C(=O)[C@@](O)(c2cn(C)c3ccccc23)c2ccccc21,1,-2,/,/,/,/,/,/,
O=C(O)/C=C/C(=O)N1CCN(S(=O)(=O)c2cccc(C(F)(F)F)c2)CC1,-3,1,0,1,-17,-17,/,/,
Cc1cc2cc(C)c(NCCNC(=O)c3ccccc3F)nc2cc1C,4,-2,0,-1,0,-14,/,/,
Cc1ccc(C(=O)Nc2nnc(COc3ccccc3)s2)cc1,6,25*,4,-3,4,-3,34*,39*,
OC(COc1cccc2ccccc12)CN1CCN(c2ccc(Cl)cc2)CC1 (stereo unspecified),10,18*,0,-5,-1,/,27*,31*,
O=C(Nc1ccc(Br)cn1)c1cccc(C(=O)Nc2ccc(Br)cn2)c1,22,12*,0,-1,-23,/,41*,55*,
COc1cc(/C=C/C(=O)OCC(=O)Nc2ccccc2Cl)cc(OC)c1OC,-11,23*,0,1,-3,-13,27*,41*,
O=C(NCc1ccccn1)c1ccc2c(=O)n(CCc3ccccc3)c(=O)[nH]c2c1,-5,0,2,-1,-12,13,/,/,
SMILES,NR1D1 modulator,PG9 Ab binder,hiPSC survival,beta cell repl,T cruzi repl,H9c2 TAG inh,PG9 bind confirm,PGV04 counter,others
COc1ccc(S(=O)(=O)N2CCN(c3ncccn3)CC2)cc1,1,1,2,0,2,-4,/,/,
CSc1cc(-c2ccc(Cl)cc2)c(C(=O)NC(C)C)s1,4,18*,-1,2,31,-37,9,13*,
CCCOc1cccc(C2/C(=C(/O)c3ccc4c(c3)CC(C)O4)C(=O)C(=O)N2CCN2CCOCC2)c1 (stereo unspecified),-2,5,0,3,-13,/,/,/,
Cc1cc(NC(=O)c2ccc3c(c2)C(=O)N(CCC(C)C)C3=O)no1,-2,12*,-3,-2,4,10,7,8,
O=C(CCC(=O)c1ccccc1)NCc1ccccc1,-1,0,0,0,-15,8,/,/,
CC(C)OCCCNc1nc2c(-c3ccccc3)nnn2c2ccccc12,/,/,/,-2,-10,/,/,/,
CN(C)c1ccc(/C=C/c2cc[n+]([O-])cc2)cc1,/,/,/,-1,-4,/,/,/,
Cc1cccc(CNCc2ccccc2)c1,7,-2,0,0,1,/,/,/,
CSCCC(NS(=O)(=O)c1ccc2ccccc2c1)C(=O)OCC(=O)c1ccc(C(C)C)cc1 (stereo unspecified),-4,-1,0,/,2,/,/,/,
NNC(=O)CSc1c(-c2ccccc2)c2cc(Cl)ccc2[nH]c1=O,-1,1,0,-5,-4,/,/,/,
O=c1[nH]c(SCc2nc3ccccc3n2Cc2ccccc2)nc2ccccc12,3,13*,-1,-2,1,/,24*,30*,
COc1cccc(CNC(=O)c2nnn(CC(=O)Nc3ccc4c(c3)OCO4)c2N)c1,-4,0,0,-1,2,9,/,/,
Cc1ccc(Cn2cc(S(=O)(=O)c3ccc(Cl)cc3)c(=O)c3cc(F)ccc32)cc1,0,8.7*,3,-3,25,/,12*,21*,
Cc1c(NC(=O)c2ncn[nH]2)cccc1-c1nc2ccccc2s1,10,27*,-1,-4,-8,9,33*,51*,
CC(=O)c1ccc(N2CCN(C(=S)Nc3cc(C)ccc3C)CC2)cc1,8,12*,-1,0,18,/,8.8*,15*,
